From PubChem BioAssay
Active and inactive are the calls of the source.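 The calls were made as follows, unless noted: active = fluorescence slope after compound addition differing from the mean of all screened samples at 99.7% confidence, in either direction; inactive = the rest.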

Tests used:
[1] = inhibitors of TNFa-induced NFkB p65 translocation, primary screen, imaging, HUVEC, MLSMR starter and 10KST1 sets (AID 438;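 active = inhibition above 20% together with a positive visual image hit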;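 also: compound added about 3h40 before a 20 min TNFalpha stimulation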;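 as to inhibition: signal is the nuclear over cytoplasmic p65 intensity ratio per well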); conditions: HUVEC TNFa-induced p65 nuclear translocation; cell count: measured here: nuclei count (cytotoxicity indicator), at 2.08 µM; inhibition: at 2 µM, stronger effect = higher value, 0% TNFa-plus-vehicle, 100% no-TNFa wells
[2] = inhibitors of mutant huntingtin aggregation, primary screen, imaging, exon1htt(103Q)mCFP cells, high-content imaging (AID 483;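 active = visual image review flags a hit and inhibition of aggregation exceeds 20%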;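 also: compound exposure lasted 3 days before fixation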;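 as to nuclei count: percent of the per-plate median nuclei count of sample wells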); conditions: exon1htt(103Q)mCFP cell line, aggregate imaging, at 2 µM; inhibition of aggregation: stronger effect = higher value; nuclei count: measured here: cell count, toxicity
[3] = inhibitors of E-selectin induction by TNFa, primary screen, imaging, HUVEC, immunofluorescence, MLSMR starter and 10KST1 sets (AID 487;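 active = visually confirmed hit in the image check and inhibition above 20%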;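 as to inhibition: signal is fraction of cell area covered by stained E-selectin grains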;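 as to nuclei count: 100% = median nuclei count of all wells on the same plate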); conditions: HUVEC TNFalpha-induced E-selectin immunofluorescence imaging, at 2 µM; inhibition: stronger effect = higher value; nuclei count: measured here: cell number, toxicity
[4] = molecular target: Voltage-gated potassium channel subunit beta-2 (Rattus norvegicus) (UniProt P62483); assay: KvBeta enzyme negative modulators, primary screen, biochemical, NADPH fluorescence (AID 622;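 active = fluorescence slope higher than the sample average by over 3 SD, cut at about -0.22 in these data, passing the limit was not always enough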;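 also: slope of raw intensity against log time taken from 70 to 1610 s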); conditions: recombinant KvBeta, 4-cyanobenzaldehyde reduction, at 10 µM, stronger effect = higher value
Chain of Voltage-gated potassium channel subunit beta-2 (Rattus norvegicus) (P62483 whole entry, looked up): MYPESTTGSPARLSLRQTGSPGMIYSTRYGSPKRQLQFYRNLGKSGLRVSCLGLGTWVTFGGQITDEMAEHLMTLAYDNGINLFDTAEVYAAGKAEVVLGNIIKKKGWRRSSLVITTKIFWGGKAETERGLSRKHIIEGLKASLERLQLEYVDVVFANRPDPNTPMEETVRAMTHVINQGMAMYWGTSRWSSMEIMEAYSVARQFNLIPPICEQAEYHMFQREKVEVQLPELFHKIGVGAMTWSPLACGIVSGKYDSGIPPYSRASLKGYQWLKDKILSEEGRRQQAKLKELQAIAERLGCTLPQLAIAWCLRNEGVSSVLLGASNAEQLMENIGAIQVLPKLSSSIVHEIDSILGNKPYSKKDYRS

[5] = molecular target: Voltage-gated potassium channel subunit beta-2 (Rattus norvegicus) (UniProt P62483); assay: KvBeta positive modulators, primary screen, biochemical, NADPH fluorescence (AID 623;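 active = NADPH fluorescence slope more negative than the mean of all samples by about 3 SD, 99.7% confidence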;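 also: fluorescence intensity change per second fitted from 20 to 320 s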); conditions: Recombinant KvBeta, NADPH fluorescence decrease slope, 10 min; at 10 µM; stronger effect = lower value
[6] = molecular target: Alpha-2C adrenergic receptor (Homo sapiens) (UniProt P18825); assay: modulators of alpha2C/GIRK thallium flux, primary screen, cell-based, HEK293 alpha2C/GIRK1/2 (AID 624); conditions: thallium flux BTC fluorescence, at 10 µM, actives lie on both sides;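 also: slope of fluorescence ratio to pre-addition baseline per second over 15 to 24 s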
Chain of Alpha-2C adrenergic receptor (Homo sapiens) (P18825 whole entry, looked up): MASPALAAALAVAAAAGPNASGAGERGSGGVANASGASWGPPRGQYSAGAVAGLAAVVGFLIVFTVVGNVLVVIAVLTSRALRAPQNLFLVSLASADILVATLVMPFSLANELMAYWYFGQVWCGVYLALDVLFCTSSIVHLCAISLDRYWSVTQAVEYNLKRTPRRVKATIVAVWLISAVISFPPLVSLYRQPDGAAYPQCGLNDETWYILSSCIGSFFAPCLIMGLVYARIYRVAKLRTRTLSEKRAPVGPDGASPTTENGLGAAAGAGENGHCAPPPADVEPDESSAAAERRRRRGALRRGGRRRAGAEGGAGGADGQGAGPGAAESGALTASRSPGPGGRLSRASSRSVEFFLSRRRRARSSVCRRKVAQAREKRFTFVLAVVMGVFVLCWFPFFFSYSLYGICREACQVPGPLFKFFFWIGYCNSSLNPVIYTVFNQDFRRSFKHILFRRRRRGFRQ

[7] = inhibitors of larval lipid processing in zebrafish, primary screen, whole organism, PED6 fluorescence, gall bladder and intestine (AID 686;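 active = a full or partial loss of lipid-probe fluorescence in the fish gall bladder, intestine or both, judged by eye; inactive = no fluorescence loss, or compound toxic to the fish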;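 also: larvae 5 to 7 days old with five fish per well; signal comes from phospholipase A2 cleavage of quenched PED6 carried via bile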); conditions: Zebrafish larvae PED6 lipid processing, fluorescence scoring; screened at 20 µM (by protocol)
How it was run: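 Incubation: overnight exposure of larvae to compound plus PED6 / Test system: live zebrafish larvae aged 5-7 days, whole organism / Amount: 5 larvae per well / Read-out basis: visual per-well fluorescence inhibition score / Signal: visual fluorescence microscopy scoring of gall bladder, gut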

[8] = inhibitors of Sendai virus-induced IRF3 signaling, primary screen, TLR/RLR signaling modifier project, cell-based, Sendai virus stimulus, luciferase, 10K MLSCN set (AID 602276;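 active = inhibition at or above 50% at 10 µM; inactive = inhibition below 50%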;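 also: firefly luciferase from ISG56 promoter only with Renilla not read in this screen; 0% = Sendai virus plus DMSO and 100% = medium plus DMSO without virus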); conditions: HEK293 RL24 IRF3 luciferase reporter, at 10 µM, stronger effect = higher value
[9] = inhibitors of poly I:C-induced TLR3 signaling, primary screen, cell-based, poly I:C stimulus, luciferase, 10K MLSCN set (AID 602277;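 active = inhibition of the reporter signal at or above 50%; inactive = inhibition below 50%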); conditions: HEK293-TLR3 RL24 IRF3 luciferase reporter, at 10 µM, stronger effect = higher value

Row | SMILES | cell count [1] | inhibition [1] | inhibition of aggregation [2] | nuclei count [2] | inhibition [3] | nuclei count [3] | fluorescence slope [4] | NADPH fluorescence slope [5] | slope [6] | outcome [7] | inhibition [8] | inhibition [9]
1 | CCN(CC)S(=O)(=O)c1ccc2c(c1)nc(SCn1nnc3ccccc3c1=O)n2CC | 765 | 6% (inactive) | 6.8% (inactive) | 94.2% | -114% (inactive) | 129% | -0.433 (inactive) | -6.2e-05 (inactive) | 0.00509 (inactive) | inactive | 15.4% (inactive) | 11.9% (inactive)
2 | Cc1nnc(NC(=O)CCC(=O)N2CCC(C)CC2)s1 | 355 | -2% (inactive) | -13.9% (inactive) | 119% | -84.2% (inactive) | 120% | -0.465 (inactive) | -4.6e-05 (inactive) | 0.0059 (inactive) | inactive | 12.2% (inactive) | 14% (inactive)
3 | OC(CNCCc1ccccc1)c1ccccc1 (stereo not given) | 586 | 11% (inactive) | 14.9% (inactive) | 91.9% | 48.6% (inactive) | 55.2% | -0.37 (inactive) | -7.3e-05 (inactive) | 0.00466 (inactive) | inactive | 11.9% (inactive) | 15.7% (inactive)
4 | COc1ccc(NC(=O)CC2CCCCC2)cc1OC | 258 | -5.5% (inactive) | -4.8% (inactive) | 91.1% | -69.1% (inactive) | 99.7% | -0.356 (inactive) | -2.3e-05 (inactive) | 0.00718 (inactive) | inactive | -6.37% (inactive) | -23% (inactive)
5 | Cc1ccc2c(c1C)NC(C(=O)O)C1CC=CC21 (stereo not given) | 371 | 1.6% (inactive) | -10.5% (inactive) | 77.6% | -11.4% (inactive) | 114% | -0.373 (inactive) | -2.5e-05 (inactive) | 0.00434 (inactive) | inactive | 13.7% (inactive) | 18.5% (inactive)
6 | COc1ccccc1OCc1nc2ccccc2[nH]1 | 391 | 1.3% (inactive) | 19.9% (inactive) | 101% | 29.8% (inactive) | 86.3% | -0.444 (inactive) | -7e-05 (inactive) | 0.0055 (inactive) | inactive | -14.3% (inactive) | -80.7% (inactive)
7 | COc1cc(C)c(Br)cc1S(=O)(=O)N1CCOCC1 | 397 | 6.3% (inactive) | 3.4% (inactive) | 106% | -68.9% (inactive) | 126% | -0.461 (inactive) | -4.2e-05 (inactive) | 0.00698 (inactive) | inactive | 11.9% (inactive) | 4.48% (inactive)
8 | COc1ccc(OC)c(N(CC(=O)Nc2cccnc2)S(=O)(=O)c2ccc(OC)c(OC)c2)c1 | 722 | 7.9% (inactive) | -6.2% (inactive) | 97% | -37.3% (inactive) | 94.1% | -0.456 (inactive) | -5.3e-05 (inactive) | 0.00497 (inactive) | inactive | 18.6% (inactive) | 21.4% (inactive)
9 | Cc1nn(-c2ccccc2)c2[nH]c(C(F)(F)F)cc(=O)c12 | 364 | 0.7% (inactive) | 17.9% (inactive) | 103% | -10.5% (inactive) | 97.8% | -0.411 (inactive) | -4.4e-05 (inactive) | 0.00725 (inactive) | inactive | 5.93% (inactive) | -1.53% (inactive)
10 | CCCCOC(=O)Nc1nccs1 | 690 | -2.6% (inactive) | 4.5% (inactive) | 116% | -53.6% (inactive) | 116% | -0.404 (inactive) | -3.3e-05 (inactive) | 0.00518 (inactive) | inactive | -8.28% (inactive) | -28.8% (inactive)
11 | COc1ccc(NC(=O)N2CCC(c3nc(-c4cccs4)no3)CC2)cc1 | 486 | -35.7% (inactive) | 1.4% (inactive) | 56.4% | -41.5% (inactive) | 102% | -0.36 (inactive) | -5.2e-05 (inactive) | 0.00458 (inactive) | inactive | -1.92% (inactive) | -22% (inactive)
12 | COC(=O)CCN(C(=O)c1ccc2c(c1)OCO2)c1ccccn1 | 730 | 2.9% (inactive) | -10.6% (inactive) | 98.2% | -0.1% (inactive) | 89.7% | -0.4 (inactive) | -4.5e-06 (inactive) | 0.00511 (inactive) | inactive | 17.3% (inactive) | 18% (inactive)
13 | O=C(O)C1CCCCC1C(=O)Nc1ccccn1 (stereo not given) | 475 | -7.1% (inactive) | -2.7% (inactive) | 109% | 18.5% (inactive) | 83.2% | -0.445 (inactive) | -5e-05 (inactive) | 0.00502 (inactive) | inactive | 7.72% (inactive) | 0.963% (inactive)
14 | Cc1ccc(F)cc1NC(=O)C1CCCN(c2ncccn2)C1 (stereo not given) | 692 | -7.8% (inactive) | -34.5% (inactive) | 117% | -56.9% (inactive) | 118% | -0.357 (inactive) | -1.9e-05 (inactive) | 0.00523 (inactive) | inactive | 7.51% (inactive) | 9.04% (inactive)
15 | COc1cc2cc(C(c3nnnn3C3CCCC3)N3CCCCCC3)c(=O)[nH]c2cc1OC (stereo not given) | 477 | -13.3% (inactive) | 22.5% (inactive) | 75% | 40.8% (inactive) | 73.4% | -0.351 (inactive) | -7.3e-05 (inactive) | 0.00516 (inactive) | inactive | 17% (inactive) | 20.8% (inactive)
16 | CCOC(=O)C1=C(c2ccccc2)N2CCS(=O)(=O)N=C2S1 | 531 | 0.5% (inactive) | -5.8% (inactive) | 105% | -98.9% (inactive) | 108% | -0.271 (inactive) | -1e-05 (inactive) | 0.0047 (inactive) | inactive | 16.1% (inactive) | 20.5% (inactive)
17 | CC(=O)Nc1ccc(Cc2ccncc2)cc1 | 528 | -7.4% (inactive) | 14.9% (inactive) | 93.3% | -40.3% (inactive) | 115% | -0.39 (inactive) | -4.8e-05 (inactive) | 0.00486 (inactive) | inactive | 6.14% (inactive) | 4.37% (inactive)
18 | Cn1nc(C(C)(C)C)cc1C(=O)NCc1ccc(N2CCCC2=O)cc1 | 651 | -10.6% (inactive) | -12.4% (inactive) | 70.7% | -11.3% (inactive) | 107% | -0.456 (inactive) | -9.7e-05 (inactive) | 0.00425 (inactive) | inactive; toxic | 9.24% (inactive) | -37.1% (inactive)
19 | CC1=Nn2c(nnc2-c2ccccc2)SC1 | 303 | -2.7% (inactive) | -6.5% (inactive) | 121% | -19.2% (inactive) | 108% | -0.374 (inactive) | -1.6e-05 (inactive) | 0.00576 (inactive) | inactive | 11.5% (inactive) | -4.42% (inactive)
20 | O=C(O)c1ccc(CSc2ncn[nH]2)cc1 | 352 | -2.9% (inactive) | -12.6% (inactive) | 108% | -14.9% (inactive) | 114% | -0.42 (inactive) | -2.8e-05 (inactive) | 0.00649 (inactive) | inactive | 6.95% (inactive) | 1.16% (inactive)
21 | CC(=O)Nc1ccccc1OCC(=O)c1cc(C)n(Cc2cccs2)c1C | 425 | -2% (inactive) | -13.7% (inactive) | 45.4% | -54.1% (inactive) | 107% | -0.475 (inactive) | -4.2e-05 (inactive) | 0.00662 (inactive) | inactive; toxic | 49.5% (inactive) | -26.5% (inactive)
22 | O=C(Nc1ccc2c(c1)OCO2)N1CCN(c2ncccn2)CC1 | 342 | 10.3% (inactive) | -5.6% (inactive) | 107% | -38.9% (inactive) | 118% | -0.421 (inactive) | -3.9e-06 (inactive) | 0.00535 (inactive) | inactive | -23.4% (inactive) | -41.5% (inactive)
23 | CSc1ccc(-c2cc(=O)c3ccccc3o2)cc1 | 620 | -10.5% (inactive) | -54.9% (inactive) | 8.7% | -108% (inactive) | 139% | -0.00698 (active) | 1.2e-05 (inactive) | 0.00442 (inactive) | inactive | -21% (inactive) | -41.6% (inactive)
24 | COc1ccccc1N(CC(=O)NC1CCCC1)C(=O)CCC(=O)Nc1cc(C)on1 | 566 | -8.6% (inactive) | 10.8% (inactive) | 96.8% | -29.3% (inactive) | 102% | -0.408 (inactive) | -5.9e-05 (inactive) | 0.00447 (inactive) | inactive | -11.8% (inactive) | -11.2% (inactive)
25 | O=C(CSc1nnc(-c2ccco2)n1CC1CCCO1)N1CCCCC1 (stereo not given) | 375 | 1.4% (inactive) | 9.7% (inactive) | 102% | -41% (inactive) | 107% | -0.378 (inactive) | -6.2e-05 (inactive) | 0.00431 (inactive) | inactive | 13.1% (inactive) | 11.6% (inactive)
